# Results taken from the RNAGym collection of RNA variant scans (doi:10.1126/science.aae0568).
# Variants at the floor of the assay were thinned out.
# B1: tRNA (parent)
# chain: GUUCCGUUGGCGUAAUGGUAACGCGUCUCCCUCCUAAGGAGAAGACUGCGGGUUCGAGUCCCGUACGGAACG
# Variants of: B1
# Experiment: yeast fitness relative to wild type (ratio to wild type); higher = fitter; tRNA-Arg(CCU), competitive growth, 37 C, YPD
# Outline: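 A pool of Saccharomyces cerevisiae strains, each with a tRNA-Arg(CCU) gene variant at the native genomic locus, was competed in YPD at 37°C for 24 hours across six parallel replicates. The variants had been chemically synthesised at a 3% per-site mutation rate over 69 sites, and gene amplicons before and after competition were read by 100-nucleotide paired-end sequencing. Darwinian fitness relative to wild type rested on changes in genotype frequencies. Genotypes required ≥ 100 starting reads, and estimates < 0.5 were set to 0.5.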
row,Variant,yeast fitness
1,C27G G50A,0.654
2,C4U G6C A14C C24G A45C A57C C61U,≤ 0.5
3,A40C A65G,0.924
4,A15C U28A G39A A65G,≤ 0.5
5,U7C C31U A57U,0.539
6,C24A C30U C62U,0.511
7,C4G A14U C66U,≤ 0.5
8,U26A U54C,0.817
9,G23A C61U G67A,0.525
10,A42U U47A G51A,≤ 0.5
11,A42C G50U,0.781
12,C11A A43U C46U U47G G58A,≤ 0.5
13,C5G A42G A70C,0.805
14,G23C C61G G68C,0.5
15,A21C A45C C49U U64C,≤ 0.5
16,A14C A45U C62A,≤ 0.5
17,C5U U13A A57U,0.573
18,U2C G48A G67A,0.633
19,C4G U16G A20C A21G C30U,≤ 0.5
20,C31U A37G,0.69
21,C5U A21U C29G G58C,≤ 0.5

row,Variant,yeast fitness
1,A36G C60G,0.629
2,U7C,1.01
3,G17U A40C,0.823
4,G23C A37U G41A G63A,0.558
5,C11U G48A G51A,0.724
6,U26C C66G,0.674
7,G9C G51C G52A C60A A70U,≤ 0.5
8,U8C A14G G23U A65C,≤ 0.5
9,G44C C62A C66U,≤ 0.5
10,C34G G48C U59C,0.712
11,C5U G38C G39C A40G G44A C46G G52A U59G,≤ 0.5
12,G6C U16C,0.803
13,U3A U26C C31U A40C,≤ 0.5
14,U28G C31G,0.629
15,U2A A14G A37U U54A,≤ 0.5
16,C4G C34A,0.762
17,G10A C24G C34U G63C,≤ 0.5
18,U26C A36G,0.856
19,C4U U8C A40U G50C,≤ 0.5
20,C30U C46A G63A,0.825
21,G12A A43C C46U,0.764

row,Variant,yeast fitness
1,G6A U8G A42U C61G,≤ 0.5
2,U2C C27A G41A C49A U53C U54C U64C,≤ 0.5
3,G58A A65C,1.05
4,G10C U35G A43C U47C C55U,≤ 0.5
5,A15U C55A,0.503
6,A37U A42U G52C,0.575
7,C31U U35C U47A,≤ 0.5
8,C22G U26G C27G U53A,≤ 0.5
9,C30U A65G,0.932
10,U32G A45C,0.692
11,C33U A57C,≤ 0.5
12,A21G A43C C60G A69U,≤ 0.5
13,C24G C29A A43U,≤ 0.5
14,U26C G39A U59C,0.604
15,U13A C24A,0.624
16,C5G G17A A37C A65C,0.588
17,C11G U16A,0.666
18,C46G G63A A65U,0.721
19,C24U C27G U59A A70G,≤ 0.5
20,G12A G39C C66U,0.572
21,U2A G12C G23C,≤ 0.5

row,Variant,yeast fitness
1,U2G U7G A43C A45U C60A,≤ 0.5
2,C22A A65U A70G,0.662
3,A20C C24A,0.751
4,C33U A42C C62A,≤ 0.5
5,U8A G67U,0.636
6,U16A G17A C33A G38C A43G U53C,≤ 0.5
7,U13C A14C U64C A65C,≤ 0.5
8,G52A C55U,0.561
9,C4U U35C A36G G44C,0.708
10,G12C C30G A42U,≤ 0.5
11,C4U G9A C33G G67A,≤ 0.5
12,C5G U47A C62G G63A,≤ 0.5
13,A15G A57U G68U,≤ 0.5
14,U3G A37C A42U A43G G58C C62U,≤ 0.5
15,U8C G10A U19C C34A C46U A65C,≤ 0.5
16,C22G C60G,0.621
17,A14G A20C A43U C55G,≤ 0.5
18,C4G C62A C66U,0.704
19,A21U G48C G63A,≤ 0.5
20,U2C C5G C46U U54G A65C,≤ 0.5
21,A15U A65U A70C,≤ 0.5
